Experimental data published in the array DNA melting data of Ke et al. (doi:10.1101/2024.01.08.574731).

Legend:
[1] = melting temperature; fluorescence melt of hairpins on a sequencing array, two-state fit, raised by 9.35 °C to match UV melts; conditions: sodium 0.088 M
Outline: (§1)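 Melting temperature and folding enthalpy were obtained by bootstrapped two-state fitting. Fits used Cy3 fluorescence of library hairpins with annealed Cy3 and quencher oligos on a sequenced MiSeq flow cell, imaged in 50 mM Na-HEPES pH 8.0, 25 mM NaCl in 2.5 °C steps up to 60 °C and normalised to pre-quench Cy3 and control constructs. Four replicates were combined by inverse-variance weighting, and fitted temperatures were raised by 9.35 °C to match UV melts.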

[2] = folding enthalpy; higher = less favourable; fluorescence melt of hairpins on a sequencing array, two-state fit; conditions: sodium 0.088 M
Outline: as §1

Sequence | Tm [1] [°C] | folding enthalpy [2] [kcal/mol]
GGCGTAGGAAACTGTGCC (((..((....))..))) | 39.4 | -27
GCTCACGGAAACACGAGC ((((..(....)..)))) | 34 | -25.8
GCTATGGGAAACTGTAGC ((((..(....)..)))) | 36 | -25.2
GATCAGGGAGCTGATC ((((((....)))))) | 52.4 | -35.2
GGACACGAAAGTGTATCC ((((((....)))..))) | 36.1 | -10.9
GAATAAGGAAACTTATTC (((((((....))))))) | 44.6 | -33.5
GATCGAAGACTCGATC ((((((....)))))) | 48.5 | -30.3
GTACACGAAAGTGGATAC ((((((....)))..))) | 34.5 | -11.8
GGCCTCCGAAAGGACGCC (((.(((....))).))) | 53.6 | -37.2
GCGAAAGTCGC ((((...)))) | 43.8 | -16.6
GCCCTCCGAAAGGAAGGC (((.(((....))).))) | 53 | -30.8
GATCACACAAGTGATC ((((((....)))))) | 56.2 | -42.4
GATCATTCAAATGATC ((((((....)))))) | 47.3 | -34
GTTTCAACGAAAGTTAAC (((..(((....)))))) | 35.5 | -15.8
GATCAATTTTTGATC ((((((...)))))) | 45.9 | -33.6
GGGCTCGGAAACGAGTCC ((.((((....)))).)) | 65.2 | -41
GATCCAAACATGGATC ((((((....)))))) | 50.8 | -32.7
GATCTTCACAAGATC ((((((...)))))) | 45.8 | -28.7
GATTGCCCGAAAGGGATC (((..(((....)))))) | 25.8 | -7.39
GGAGTGGAAACACTCC ((((((....)))))) | 63.2 | -33
GCCCCCCGAAAGGGAGGC (((.(((....))).))) | 67 | -29.8
GCCAACGAAAGTTAGGGC ((((((....)))..))) | 46.6 | -23.5
GAGATCGAAAGATCTC ((((((....)))))) | 63.2 | -38.2

Sequence | Tm [1] [°C] | folding enthalpy [2] [kcal/mol]
GGTTACGAAAGTAGAACC ((((((....)))..))) | 37.8 | -18.2
GACACGGGAAACCGTACC (..((((....))))..) | 27.9 | -8.11
GATCGATCGATCGATC ((((((....)))))) | 57.1 | -57.6
GGCCGATCGAAAGATGCC (((..(((....)))))) | 38.9 | -25.1
GGCTTTCGAAAGAACGCC (((.(((....))).))) | 50.2 | -39.3
CGCGGAAAAACAACCGCG ((..............)) | 49.8 | -26.4
GGCCAGCCGAAAGGCGCC (((..(((....)))))) | 55.1 | -13.4
GCTGTCGAAAGACATAGC ((((((....)))..))) | 45.1 | -16.4
GACTTGCGAAAGCAGTC (((.(((....)))))) | 51.9 | -17.4
GTAGGGGGAAACCCTTAC (((.(((....))).))) | 42 | -17.4
GATTTCGGAAACGAAGTC ((.((((....)))).)) | 39.3 | -23.8
GATGCCGGAAACGACATC ((((.((....)).)))) | 48.2 | -38.3
GAGCACGAAAGTGGACTC ((((((....)))..))) | 48.7 | -14.2
GCCACGCGAAAGCATGGC ((((.((....)).)))) | 66.8 | -32.9
GATTGCGCGAAAGCGATC (((..(((....)))))) | 32 | -9.1
GCTGGAGGAAACTCCGGC ((.((((....)))).)) | 57.1 | -40.4
GATCGGTGTTCCGATC ((((((....)))))) | 58.6 | -41.3
CGGCGACGGAAACGTCCG (((..(((....)))))) | 38.5 | -17.4
GACTTGCGAAAGCATGTC (((.(((....))).))) | 55.8 | -25.2
GATCTAGCGTAGATC ((((((...)))))) | 37.7 | -29.1
GATCATTGTAATGATC ((((((....)))))) | 50.3 | -36
GGGCGCCCGAAAGGGCCC (((..(((....)))))) | 59.5 | -11.5
GGTATCGAAAGATCCACC ((((((....)))..))) | 31.8 | -14.7
